ChEMBL document CHEMBL1145336, “1-aryl-3-(4-pyridine-2-ylpiperazin-1-yl)propan-1-one oximes as potent dopamine D4 receptor agonists for the treatment of erectile dysfunction” (J Med Chem, 2006)
pEC50, pIC50: −log10 of the molar value.

Legend:
Assay type in all cases: functional, cell-based
D(2) dopamine receptor [1] = biological target: T1, D(2) dopamine receptor (Homo sapiens, UniProt P14416); test: Agonist activity at human recombinant D2 receptor expressed in HEK293 cells by FLIPR assay
Method in brief: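 Calcium flux (FLIPR) in HEK-293 cells coexpressing recombinant human D2L with chimeric Gqo5. Efficacy is the maximal response relative to 10 µM dopamine (100%). EC50 is the concentration giving half-maximal stimulation. Values are means (SEM, n ≥ 3).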

D(4) dopamine receptor = biological target: T2, D(4) dopamine receptor (Homo sapiens, UniProt P21917); test: Activity at human recombinant D4.4 receptor expressed in HEK293 cells by FLIPR assay
T2 sequence (P21917 whole entry): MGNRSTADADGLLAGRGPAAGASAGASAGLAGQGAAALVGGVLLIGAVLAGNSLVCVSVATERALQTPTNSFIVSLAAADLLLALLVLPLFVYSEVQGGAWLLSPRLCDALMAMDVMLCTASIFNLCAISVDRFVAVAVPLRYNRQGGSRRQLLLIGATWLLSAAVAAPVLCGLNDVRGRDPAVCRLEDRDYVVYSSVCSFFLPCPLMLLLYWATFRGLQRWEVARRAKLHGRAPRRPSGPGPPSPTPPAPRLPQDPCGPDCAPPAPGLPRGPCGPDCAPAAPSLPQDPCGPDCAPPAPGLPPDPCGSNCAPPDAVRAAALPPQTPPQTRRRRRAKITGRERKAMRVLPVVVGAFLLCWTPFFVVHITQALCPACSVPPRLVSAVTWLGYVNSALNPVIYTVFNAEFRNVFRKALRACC

D(2) dopamine receptor [2] = biological target: T1, D(2) dopamine receptor; test: Antagonist activity at human recombinant D2 receptor expressed in HEK293 cells by FLIPR assay

T1 sequence (P14416 whole entry): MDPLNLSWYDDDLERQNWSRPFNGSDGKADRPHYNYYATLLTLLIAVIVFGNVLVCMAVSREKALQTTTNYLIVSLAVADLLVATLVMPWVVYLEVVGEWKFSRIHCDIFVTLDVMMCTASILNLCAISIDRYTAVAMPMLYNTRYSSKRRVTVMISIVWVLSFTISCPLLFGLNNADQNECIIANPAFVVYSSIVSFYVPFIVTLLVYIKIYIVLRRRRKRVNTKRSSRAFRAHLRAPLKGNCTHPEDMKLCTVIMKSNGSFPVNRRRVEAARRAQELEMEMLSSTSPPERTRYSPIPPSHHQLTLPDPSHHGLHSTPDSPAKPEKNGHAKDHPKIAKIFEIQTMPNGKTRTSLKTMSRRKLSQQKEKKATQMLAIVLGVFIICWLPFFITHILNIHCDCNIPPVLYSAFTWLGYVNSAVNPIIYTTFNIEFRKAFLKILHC

SMILES | pEC50 (D(2) dopamine receptor [1]) | pEC50 (D(4) dopamine receptor) | pIC50 (D(2) dopamine receptor [2])
Cc1ccccc1/C(CCN1CCN(c2ccccn2)CC1)=N\O | < 5.00 | 7.69 | < 5.00
CO/N=C(\c1ccc(Cl)cc1)C(CN1CCN(c2ccccn2)CC1)OC (centres undefined) | < 5.00 | 6.71 | < 5.00
CO/N=C(/CCN1CCN(c2ccccn2)CC1)c1ccccc1C | < 5.00 | 7.40 | < 5.00
CO/N=C(/c1ccc(Cl)cc1)C(CN1CCN(c2ccccn2)CC1)OC (centres undefined) | < 5.00 | 6.55 | < 5.00
N#Cc1cccnc1N1CCN(CC/C(=N/O)c2ccccc2)CC1 | < 5.00 | 7.70 | < 5.00
O/N=C(\CCN1CCN(c2ccccn2)CC1)c1cccc(Cl)c1 | < 5.00 | 7.92 | < 5.00
CO/N=C(/CCN1CCC(c2cccc[n+]2[O-])CC1)c1ccc(Cl)cc1 | < 5.00 | 7.33 | < 5.00
CO/N=C(\CCN1CCN(c2ccccn2)CC1)c1ccc(Cl)cc1Cl | < 5.00 | 6.60 | < 5.00
CCO/N=C(\CCN1CCN(c2ccccc2)CC1)c1ccccc1 | < 5.00 | 6.96 | < 5.00
CO/N=C(/CCN1CCN(c2ccccn2)CC1)c1ccc(Cl)cc1Cl | < 5.00 | 6.53 | < 5.00
O/N=C(\CCN1CCN(c2ccccn2)CC1)c1ccc(F)cc1 | < 5.00 | 7.51 | < 5.00
CO/N=C(/CCN1CCN(c2ccccn2)CC1)c1cc(C)cc(C)c1 | < 5.00 | 7.13 | < 5.00
Cc1cccc(/C(=N\O)C(O)CN2CCN(c3ccccn3)CC2)c1 (centres undefined) | < 5.00 | 7.35 | < 5.00
O/N=C(/CCN1CCN(c2ccccn2)CC1)c1ccccc1Cl | < 5.00 | 7.60 | < 5.00
O/N=C(/CCN1CCN(c2ncccn2)CC1)c1ccccc1 | < 5.00 | 7.16 | < 5.00
CCO/N=C(\CCN1CCN(c2ccccc2OC)CC1)c1ccccc1 | < 5.00 | 6.47 | < 5.00
O/N=C(\CCN1CCN(c2ccccn2)CC1)c1ccccc1Cl | < 5.00 | 7.62 | < 5.00
CCO/N=C1/c2ccccc2CCC1CN1CCN(c2ccccn2)CC1 (centres undefined) | < 5.00 | 5.32 | < 5.00
CO/N=C(/CCN1CCN(c2ccccn2)CC1)c1ccc(Cl)cc1 | < 5.00 | 7.25 | < 5.00
Cc1ccc(OCc2ccccc2)c(/C(CCN2CCN(c3ccccn3)CC2)=N/O)c1 | < 5.00 | < 5.00 | < 5.00
CO/N=C(/CCN1CCN(c2ccccn2)CC1)c1ccccc1Cl | < 5.00 | 7.24 | < 5.00
CO/N=C(/CCN1CCN(c2ccccc2OC(C)C)CC1)c1ccc(F)cc1 | < 5.00 | 6.22 | < 5.00
CO/N=C(\CCN1CCN(c2ccccc2OC(C)C)CC1)c1ccc(F)cc1 | < 5.00 | 6.23 | < 5.00
CO/N=C(/CCN1CCN(c2ccccn2)CC1C)c1ccc(Cl)cc1 (centres undefined) | < 5.00 | 7.00 | < 5.00
N#Cc1cccc(/C(CCN2CCN(c3ccccn3)CC2)=N/O)c1 | < 5.00 | 7.88 | < 5.00
CCO/N=C(/CCN1CCN(c2ccccn2)CC1)c1ccccc1 | < 5.00 | 7.35 | < 5.00
CO/N=C(/CCN1CCN(c2ccccn2)CC1)c1ccc(Br)cc1 | < 5.00 | 7.09 | < 5.00

SMILES | pEC50 (D(2) dopamine receptor [1]) | pEC50 (D(4) dopamine receptor) | pIC50 (D(2) dopamine receptor [2])
O/N=C(\CCN1CCN(c2nccs2)CC1)c1ccccc1 | < 5.00 | 7.31 | < 5.00
CO/N=C(\CCN1CCC(c2cccc[n+]2[O-])CC1)c1ccc(Cl)cc1 | < 5.00 | 7.08 | < 5.00
CO/N=C(\CCCN1CCN(c2ccccn2)CC1)c1ccc(F)cc1 | < 5.00 | 7.38 | < 5.00
CO/N=C(\CCN1CCN(c2ccccn2)CC1)c1ccc(Cl)c(C)c1 | < 5.00 | 6.87 | < 5.00
Cc1cccc(/C(=N/O)C(O)CN2CCN(c3ccccn3)CC2)c1 (centres undefined) | < 5.00 | 8.31 | < 5.00
CCO/N=C(\CCN1CCN(c2ncccn2)CC1)c1ccccc1 | < 5.00 | 6.21 | < 5.00
CC(C)O/N=C(\CCN1CCN(c2ccccn2)CC1)c1ccccc1 | < 5.00 | 6.79 | < 5.00
CCO/N=C(\CCN1CCN(c2ncccc2C)CC1)c1ccccc1 | < 5.00 | 6.60 | < 5.00
CO/N=C(/c1cccnc1)C(O)CN1CCN(c2ccccn2)CC1 (centres undefined) | < 5.00 | 6.91 | < 5.00
CCCO/N=C(\CCN1CCN(c2ccccn2)CC1)c1ccccc1 | < 5.00 | 6.49 | < 5.00
O/N=C(\CCN1CCN(c2ncccn2)CC1)c1ccccc1 | < 5.00 | 7.41 | < 5.00
O/N=C(\CCN1CCN(c2ccccn2)CC1)c1cc(F)cc(F)c1 | < 5.00 | 7.71 | < 5.00
Cc1cc(C)cc(/C(CCN2CCN(c3ccccn3)CC2)=N/O)c1 | < 5.00 | 7.34 | < 5.00
CO/N=C(\CCN1CCN(c2ccccn2)CC1)c1ccccc1Cl | < 5.00 | 7.37 | < 5.00
O/N=C(/CCN1CCN(c2ccccn2)CC1)c1ccccc1 | < 5.00 | 7.66 | < 5.00
O/N=C(\CCN1CCN(c2ccccn2)CC1)c1ccc(Cl)cc1 | < 5.00 | 6.32 | < 5.00
CCO/N=C(\CCN1CCN(c2ccccc2C#N)CC1)c1ccccc1 | < 5.00 | 7.31 | < 5.00
CO/N=C(/CCN1CCN(c2ccccn2)CC1)c1ccccc1 | < 5.00 | 7.62 | < 5.00
O/N=C(/CCCN1CCN(c2ccccn2)CC1)c1ccc(F)cc1 | < 5.00 | 7.23 | < 5.00
O/N=C(\CCN1CCN(c2ccccn2)CC1)c1ccc(F)cc1F | < 5.00 | 8.05 | < 5.00
O/N=C(/CCN1CCN(c2ccccn2)CC1)c1cc(F)cc(F)c1 | < 5.00 | 7.76 | < 5.00
COC(CN1CCN(c2ccccn2)CC1)/C(=N\O)c1cccc(C)c1 (centres undefined) | < 5.00 | 7.46 | < 5.00
N#Cc1cccnc1N1CCN(CC/C(=N\O)c2ccccc2)CC1 | < 5.00 | 7.74 | < 5.00
CO/N=C(/CCN1CCN(c2ccccn2)CC1)c1cccc(Cl)c1 | < 5.00 | 6.95 | < 5.00
CCCCO/N=C(\CCN1CCN(c2ccccn2)CC1)c1ccccc1 | < 5.00 | 6.42 | < 5.00
Cc1ccc(O)c(/C(CCN2CCN(c3ccccn3)CC2)=N/O)c1 | < 5.00 | 7.72 | < 5.00
